Columns and labels:
Format in all cases: functional
Klebsiella pneumoniae [1] = assay: Antibacterial activity against ESBL-positive Klebsiella pneumoniae J 14368/08 after 24 hrs by microdilution broth method; conditions: J 14368/08, 24 h
How it was run: (§1)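 Mueller-Hinton broth microdilution (modified M07-A07), pH 7.4 (±0.2). Compounds dissolved in DMSO, tested at final 500 to 0.49 µmol/L. Inoculum in sterile water matched to 0.5 McFarland. Incubated in the dark, humid atmosphere, 35 °C, read at 24 and 48 h visually and at 540 nm. MIC taken as ≥95% growth reduction (IC95) versus control.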

Staphylococcus aureus [2] = assay: Antibacterial activity against methicillin-resistant Staphylococcus aureus H 5996/08 after 24 hrs by microdilution broth method; conditions: H 5996/08, 24 h
Enterococcus sp. [3] = assay: Antibacterial activity against Enterococcus sp. J 14365/08 after 24 hrs by microdilution broth method; conditions: J 14365/08, 24 h; how it was run: as §1
[4] = tested on: Trichophyton mentagrophytes; assay: Antifungal activity against Trichophyton mentagrophytes 445 after 48 hrs by microdilution broth method; conditions: Trichophyton mentagrophytes, 445, 48 h
Mycobacterium kansasii [5] = assay: Antimycobacterial activity against Mycobacterium kansasii 235/80 after 7 days; conditions: 235/80, 168 h
How it was run: (§2)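 Šula's semisynthetic medium micromethod at 37 °C, read after 7, 14 and 21 days. The 1.0 McFarland suspension was diluted 10^-4. MIC determined. 6509/96 is a clinical isolate.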

Nakaseomyces glabratus [6] = assay: Antifungal activity against Candida glabrata 20/I after 24 hrs by microdilution broth method
How it was run: (§3)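 CLSI M27-A3 broth microdilution in RPMI 1640 with glutamine, buffered to pH 7.0 with MOPS; DMSO diluent. Yeast inoculum 5 × 10^3 ± 0.2 CFU/mL. Moulds grown on Sabouraud agar 3–10 days before spore harvest, final inoculum 0.5-5 × 10^4 CFU/mL, checked in a Bürker chamber. Incubated dark, humid, 35 °C, read at 24 and 48 h visually and at 540 nm. MIC taken as ≥80% (yeasts) or ≥50% (filamentous) growth reduction versus control.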

Staphylococcus aureus [7] = assay: Antibacterial activity against methicillin-resistant Staphylococcus aureus H 5996/08 after 48 hrs by microdilution broth method; conditions: H 5996/08, 48 h
Lichtheimia corymbifera [8] = assay: Antifungal activity against Absidia corymbifera 272 after 48 hrs by microdilution broth method; conditions: Lichtheimia corymbifera, 272, 48 h; how it was run: as §3
Candida tropicalis [9] = assay: Antifungal activity against Candida tropicalis 156 after 24 hrs by microdilution broth method; conditions: Candida tropicalis, 156, 24 h; how it was run: as §3
Pichia kudriavzevii [10] = assay: Antifungal activity against Candida krusei E28 after 24 hrs by microdilution broth method; conditions: E28, 24 h; how it was run: as §3
Pichia kudriavzevii [11] = assay: Antifungal activity against Candida krusei E28 after 48 hrs by microdilution broth method; conditions: E28, 48 h; how it was run: as §3
[12] = tested on: Mycobacterium tuberculosis; assay: Antimycobacterial activity against Mycobacterium tuberculosis H37Rv 331/88 after 21 days; conditions: H37Rv 331/88, 504 h
Candida albicans [13] = assay: Antifungal activity against Candida albicans ATCC 44859 after 24 hrs by microdilution broth method; conditions: ATCC 44859, 24 h; how it was run: as §3
Candida albicans [14] = assay: Antifungal activity against Candida albicans ATCC 44859 after 48 hrs by microdilution broth method; conditions: ATCC 44859, 48 h; how it was run: as §3
Mycobacterium kansasii [15] = assay: Antimycobacterial activity against Mycobacterium kansasii 235/80 after 21 days; conditions: 235/80, 504 h; how it was run: as §2
Escherichia coli [16] = assay: Antibacterial activity against Escherichia coli CCM4517 after 48 hrs by microdilution broth method; conditions: CCM4517, 48 h; how it was run: as §1
Trichosporon asahii [17] = assay: Antifungal activity against Trichosporon asahii 1188 after 24 hrs by microdilution broth method; conditions: Trichosporon asahii, 1188, 24 h; how it was run: as §3
Staphylococcus aureus [18] = assay: Antibacterial activity against Staphylococcus aureus CCM 4516/08 after 24 hrs by microdilution broth method; conditions: CCM 4516/08, 24 h
Mycobacterium kansasii [19] = assay: Antimycobacterial activity against Mycobacterium kansasii 235/80 after 14 days; conditions: 235/80, 336 h; how it was run: as §2
Mycobacterium kansasii [20] = assay: Antimycobacterial activity against Mycobacterium kansasii 6509/96 after 7 days; conditions: 6509/96, 168 h; how it was run: as §2
Pseudomonas aeruginosa [21] = assay: Antibacterial activity against Pseudomonas aeruginosa CCM 1961 after 24 hrs by microdilution broth method; conditions: CCM 1961, 24 h; how it was run: as §1
Escherichia coli [22] = assay: Antibacterial activity against Escherichia coli CCM4517 after 24 hrs by microdilution broth method; conditions: CCM4517, 24 h; how it was run: as §1
Mycobacterium kansasii [23] = assay: Antimycobacterial activity against Mycobacterium kansasii 6509/96 after 21 days; conditions: 6509/96, 504 h; how it was run: as §2
Staphylococcus aureus [24] = assay: Antibacterial activity against Staphylococcus aureus CCM 4516/08 after 48 hrs by microdilution broth method; conditions: CCM 4516/08, 48 h
Trichosporon asahii [25] = assay: Antifungal activity against Trichosporon asahii 1188 after 48 hrs by microdilution broth method; conditions: Trichosporon asahii, 1188, 48 h; how it was run: as §3
Nakaseomyces glabratus [26] = assay: Antifungal activity against Candida glabrata 20/I after 48 hrs by microdilution broth method; how it was run: as §3
Klebsiella pneumoniae [27] = assay: Antibacterial activity against Klebsiella pneumoniae D 11750/08 after 48 hrs by microdilution broth method; conditions: D 11750/08, 48 h; how it was run: as §1
Mycobacterium kansasii [28] = assay: Antimycobacterial activity against Mycobacterium kansasii 6509/96 after 14 days; conditions: 6509/96, 336 h; how it was run: as §2
Mycobacterium avium [29] = assay: Antimycobacterial activity against Mycobacterium avium 330/80 after 21 days; conditions: 330/80, 504 h
Mycobacterium avium [30] = assay: Antimycobacterial activity against Mycobacterium avium 330/80 after 14 days; conditions: 330/80, 336 h
Aspergillus fumigatus [31] = assay: Antifungal activity against Aspergillus fumigatus 231 after 24 hrs by microdilution broth method; conditions: Aspergillus fumigatus, 231, 24 h; how it was run: as §3
Aspergillus fumigatus [32] = assay: Antifungal activity against Aspergillus fumigatus 231 after 48 hrs by microdilution broth method; conditions: Aspergillus fumigatus, 231, 48 h; how it was run: as §3
Pseudomonas aeruginosa [33] = assay: Antibacterial activity against Pseudomonas aeruginosa CCM 1961 after 48 hrs by microdilution broth method; conditions: CCM 1961, 48 h; how it was run: as §1
[34] = tested on: Staphylococcus epidermidis; assay: Antibacterial activity against Staphylococcus epidermidis H 6966/08 after 48 hrs by microdilution broth method; conditions: H 6966/08, 48 h; how it was run: as §1
Lichtheimia corymbifera [35] = assay: Antifungal activity against Absidia corymbifera 272 after 24 hrs by microdilution broth method; conditions: Lichtheimia corymbifera, 272, 24 h; how it was run: as §3
Enterococcus sp. [36] = assay: Antibacterial activity against Enterococcus sp. J 14365/08 after 48 hrs by microdilution broth method; conditions: J 14365/08, 48 h; how it was run: as §1
Klebsiella pneumoniae [37] = assay: Antibacterial activity against Klebsiella pneumoniae D 11750/08 after 24 hrs by microdilution broth method; conditions: D 11750/08, 24 h; how it was run: as §1
[38] = tested on: Mycobacterium tuberculosis; assay: Antimycobacterial activity against Mycobacterium tuberculosis H37Rv 331/88 after 14 days; conditions: H37Rv 331/88, 336 h
Candida tropicalis [39] = assay: Antifungal activity against Candida tropicalis 156 after 48 hrs by microdilution broth method; conditions: Candida tropicalis, 156, 48 h; how it was run: as §3
[40] = tested on: Trichophyton mentagrophytes; assay: Antifungal activity against Trichophyton mentagrophytes 445 after 24 hrs by microdilution broth method; conditions: Trichophyton mentagrophytes, 445, 24 h
Klebsiella pneumoniae [41] = assay: Antibacterial activity against ESBL-positive Klebsiella pneumoniae J 14368/08 after 48 hrs by microdilution broth method; conditions: J 14368/08, 48 h; how it was run: as §1
[42] = tested on: Staphylococcus epidermidis; assay: Antibacterial activity against Staphylococcus epidermidis H 6966/08 after 24 hrs by microdilution broth method; conditions: H 6966/08, 24 h; how it was run: as §1

Measured: MIC

O=C(Nc1cccc(Cl)c1)c1cc([N+](=O)[O-])ccc1O
31.2 µM: Staphylococcus aureus [18]
250 µM: [4] | [40]
125 µM: Mycobacterium avium [29] | Mycobacterium avium [30]
16 µM: Mycobacterium kansasii [5] | [12] | [38]
32 µM: Mycobacterium kansasii [19] | Mycobacterium kansasii [20]
62.5 µM: Staphylococcus aureus [2] | Staphylococcus aureus [7] | Mycobacterium kansasii [15] | Mycobacterium kansasii [23] | Staphylococcus aureus [24] | Mycobacterium kansasii [28] | [34] | [42]
500 µM: Enterococcus sp. [3] | Pichia kudriavzevii [10] | Aspergillus fumigatus [31] | Aspergillus fumigatus [32]
> 500 µM: Klebsiella pneumoniae [1] | Nakaseomyces glabratus [6] | Lichtheimia corymbifera [8] | Candida tropicalis [9] | Pichia kudriavzevii [11] | Candida albicans [13] | Candida albicans [14] | Escherichia coli [16] | Trichosporon asahii [17] | Pseudomonas aeruginosa [21] | Escherichia coli [22] | Trichosporon asahii [25] | Nakaseomyces glabratus [26] | Klebsiella pneumoniae [27] | Pseudomonas aeruginosa [33] | Lichtheimia corymbifera [35] | Enterococcus sp. [36] | Klebsiella pneumoniae [37] | Candida tropicalis [39] | Klebsiella pneumoniae [41]

O=C(Nc1cccc(F)c1)c1cc([N+](=O)[O-])ccc1O
32 µM: [12] | Mycobacterium kansasii [20]
> 500 µM: Klebsiella pneumoniae [1] | Enterococcus sp. [3] | Nakaseomyces glabratus [6] | Lichtheimia corymbifera [8] | Candida tropicalis [9] | Pichia kudriavzevii [10] | Pichia kudriavzevii [11] | Candida albicans [13] | Candida albicans [14] | Escherichia coli [16] | Trichosporon asahii [17] | Pseudomonas aeruginosa [21] | Escherichia coli [22] | Trichosporon asahii [25] | Nakaseomyces glabratus [26] | Klebsiella pneumoniae [27] | Aspergillus fumigatus [31] | Aspergillus fumigatus [32] | Pseudomonas aeruginosa [33] | Lichtheimia corymbifera [35] | Enterococcus sp. [36] | Klebsiella pneumoniae [37] | Candida tropicalis [39] | Klebsiella pneumoniae [41]
500 µM: [4] | [40]
16 µM: Mycobacterium kansasii [5] | [38]
125 µM: Staphylococcus aureus [2] | Staphylococcus aureus [7] | Staphylococcus aureus [18] | Staphylococcus aureus [24] | Mycobacterium avium [29] | Mycobacterium avium [30] | [42]
250 µM: [34]
62.5 µM: Mycobacterium kansasii [15] | Mycobacterium kansasii [19] | Mycobacterium kansasii [23] | Mycobacterium kansasii [28]

O=C(Nc1ccc([N+](=O)[O-])c(C(F)(F)F)c1)c1cc([N+](=O)[O-])ccc1O
62.5 µM: Staphylococcus aureus [18] | Mycobacterium kansasii [19] | Mycobacterium kansasii [20] | Staphylococcus aureus [24] | Mycobacterium kansasii [28]
> 500 µM: Klebsiella pneumoniae [1] | Enterococcus sp. [3] | [4] | Nakaseomyces glabratus [6] | Lichtheimia corymbifera [8] | Candida tropicalis [9] | Pichia kudriavzevii [10] | Pichia kudriavzevii [11] | Candida albicans [13] | Candida albicans [14] | Escherichia coli [16] | Trichosporon asahii [17] | Pseudomonas aeruginosa [21] | Escherichia coli [22] | Trichosporon asahii [25] | Nakaseomyces glabratus [26] | Klebsiella pneumoniae [27] | Aspergillus fumigatus [31] | Aspergillus fumigatus [32] | Pseudomonas aeruginosa [33] | Lichtheimia corymbifera [35] | Enterococcus sp. [36] | Klebsiella pneumoniae [37] | Candida tropicalis [39] | [40] | Klebsiella pneumoniae [41]
32 µM: Mycobacterium kansasii [5] | [12] | [38]
125 µM: Mycobacterium kansasii [15] | Mycobacterium kansasii [23] | Mycobacterium avium [29] | Mycobacterium avium [30] | [34] | [42]
31.2 µM: Staphylococcus aureus [2] | Staphylococcus aureus [7]

From ChEMBL document CHEMBL3627671, “Novel derivatives of nitro-substituted salicylic acids: Synthesis, antimicrobial activity and cytotoxicity” (Bioorg Med Chem, 2015)
